Substrate in series [1]: COc1cccc2c1C(=O)c1c(O)c3c(c(O)c1C2=O)C[C@@](O)(C(=O)CO)C[C@@H]3OC1CC(NC(=O)OCC2=C(C(=O)O)N3C(=O)[C@@H](NC(=O)CCCC(=O)O)[C@H]3SC2)C(O)C(C)O1
Description: The kinetic constant(Km) value as spectrophotometrically by using Enterobacter cloacae P99 beta-lactamase (ECIbL) enzyme as catalyst. A digest of the protocol:
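Initial-velocity kinetics at 23 °C in PBS with 12.5 μg/mL bovine serum albumin. […] Hydrolysis followed by absorbance change at 230 nm or 260 nm, linear over 1 min. Km from direct linear plots, mean of at least three independent experiments.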

Substrate in series [2]: COc1cccc2c1C(=O)c1c(O)c3c(c(O)c1C2=O)C[C@@](O)(C(=O)CO)C[C@@H]3OC1CC(NC(=O)OCC2=C(C(=O)O)N3C(=O)[C@@H](NC(=O)CCCC(=O)O)[C@H]3SC2)C(O)C(C)O1
Briefly: The kinetic constant(Km) value as spectrophotometrically by using Bacillus cereus beta-lactamase (BCbL) enzyme as catalyst. The method, boiled down:
(§1)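 Spectrophotometric hydrolysis at 23 °C in PBS with 12.5 μg/mL BSA. EClbL was used at 0.1 μg/mL; BCbL and ECbL at 1.0 μg/mL. […] Initial velocities were linear over 1 min.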

Substrate in series [3]: COc1cccc2c1C(=O)c1c(O)c3c(c(O)c1C2=O)C[C@@](O)(C(=O)CO)C[C@@H]3OC1CC(NC(=O)OCC2=C(C(=O)O)N3C(=O)[C@@H](NC(=O)CCCC(=O)O)[C@H]3SC2)C(O)C(C)O1
Description: The kinetic constant(Km) value as spectrophotometrically by using Escherichia coli TEM-1 beta-lactamase (ECbL) enzyme as catalyst. A digest of the protocol:
as §1

The Km is the substrate concentration at which the rate is half of its maximum.

B1: Beta-lactamase (Enterobacter cloacae), P05364 (protein)
chain: MMRKSLCCALLLGISCSALATPVSEKQLAEVVANTITPLMKAQSVPGMAVAVIYQGKPHYYTFGKADIAANKPVTPQTLFELGSISKTFTGVLGGDAIARGEISLDDAVTRYWPQLTGKQWQGIRMLDLATYTAGGLPLQVPDEVTDNASLLRFYQNWQPQWKPGTTRLYANASIGLFGALAVKPSGMPYEQAMTTRVLKPLKLDHTWINVPKAEEAHYAWGYRDGKAVRVSPGMLDAQAYGVKTNVQDMANWVMANMAPENVADASLKQGIALAQSRYWRIGSMYQGLGWEMLNWPVEANTVVEGSDSKVALAPLPVAEVNPPAPPVKASWVHKTGSTGGFGSYVAFIPEKQIGIVMLANTSYPNPARVEAAYHILEALQ
Consider B1, for which, in series [1], the Km turned out to be 83 µM.

B2: Metallo-beta-lactamase type 2 (Bacillus cereus), P14488 (protein)
chain: MKNTLLKLGVCVSLLGITPFVSTISSVQAERTVEHKVIKNETGTISISQLNKNVWVHTELGYFSGEAVPSNGLVLNTSKGLVLVDSSWDDKLTKELIEMVEKKFKKRVTDVIITHAHADRIGGMKTLKERGIKAHSTALTAELAKKNGYEEPLGDLQSVTNLKFGNMKVETFYPGKGHTEDNIVVWLPQYQILAGGCLVKSASSKDLGNVADAYVNEWSTSIENVLKRYGNINLVVPGHGEVGDRGLLLHTLDLLK
In the case of B2, the Km in series [2] turned out to be 56 µM.

B3: Beta-lactamase TEM (Escherichia coli), P62593 (protein)
chain: MSIQHFRVALIPFFAAFCLPVFAHPETLVKVKDAEDQLGARVGYIELDLNSGKILESFRPEERFPMMSTFKVLLCGAVLSRVDAGQEQLGRRIHYSQNDLVEYSPVTEKHLTDGMTVRELCSAAITMSDNTAANLLLTTIGGPKELTAFLHNMGDHVTRLDRWEPELNEAIPNDERDTTMPAAMATTLRKLLTGELLTLASRQQLIDWMEADKVAGPLLRSALPAGWFIADKSGAGERGSRGIIAALGPDGKPSRIVVIYTTGSQATMDERNRQIAEIGASLIKHW
For the protein B3, the Km in series [3] came to 73 µM.

Source of the values: ChEMBL document CHEMBL1128301, “Cephalosporin derivatives of doxorubicin as prodrugs for activation by monoclonal antibody-beta-lactamase conjugates” (J Med Chem, 1995).
